In ChEMBL document CHEMBL1121733, “Synthesis and evaluation of ureido- and vinylureidopenicillins as inhibitors of intraruminal lactic acid production” (J Med Chem, 1981):
In brackets after ≈: the same amount, converted by molar mass.

Assays:
[1] = Lipophilicity estimated on reversed phase TLC; format: physicochemical; conditions: silicone oil-coated silica gel plates, 30% MeOH in pH 7.0 buffer
Method in brief: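 Reversed-phase TLC on silica gel G plates dipped in 20 vol % silicone oil in hexane and dried. Mobile phase 30 vol % MeOH in pH 7.0 buffer. ΔR_M measured against a reference compound run on every plate, averaged over 2–6 plates.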

[2] = Percent inhibition of lactic acid production by the compound at 50 p.p.m.; format: functional; design: scale not given: the % may be the effect or the level left
Method in brief: (§1)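 Screen at 50, 5 and 0.5 µg/mL of incubation contents in strained bovine rumen fluid mixed 1:1 with CO2-saturated glucose/trypticase buffer, 5.5 h at 39 °C. Stopped with metaphosphoric acid, l(+)-lactate measured enzymatically. Expressed as lactate production as % of control incubations without compound.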

[3] = Percent inhibition of lactic acid production by the compound at 0.5 p.p.m.; format: functional; design: scale not given: the % may be the effect or the level left; method in brief: as §1
[4] = Percent inhibition of lactic acid production by the compound at 5 p.p.m.; format: functional; design: scale not given: the % may be the effect or the level left; method in brief: as §1
Staphylococcus aureus [5] = assay: (§2) In vitro Minimum inhibitory concentration against Staphylococcus penicillin G resistant); format: functional, staphylococcus pureus
Method in brief: (§3)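 Broth microdilution in brain–heart infusion broth with 0.066 g/L tetrazolium chloride. Serial twofold dilutions from 200 to 0.0008 µg/mL. Inoculum: 1 µL of a 1:10 dilution of an 18 h, 37 °C culture. Incubated 16 h at 37 °C; growth read as red precipitate. MIC taken from triplicate trays per compound per organism.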

[6] = Effective inhibition concentration for reduction of lactic acid production to less than 10% of control; format: functional
Method in brief: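 Bovine rumen fluid from a fistulated animal, strained through cheesecloth, mixed 1:1 with CO2-saturated buffer (glucose 27 g/L, trypticase 1.50 g/L, Na2HPO4 4.26 g/L). Compounds retested from 0.5 mg/mL stock serially diluted to 0.004 mg/mL, duplicate tubes, 5.5 h at 39 °C. Stopped with 25% metaphosphoric acid, centrifuged, l(+)-lactate measured enzymatically. Value is the minimum concentration giving lactate below 10% of no-compound control.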

[7] = Effective inhibition concentration for reduction of propionic acid production to less than 95% of control; format: functional
Method in brief: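 Rumen fluid from a fistulated bovine, strained and mixed 1:1 with CO2-saturated buffer with moderate substrate at normal intraruminal pH (volatile fatty acid model). Retest dilutions from 0.5 mg/mL stock down to 0.004 mg/mL, triplicate tubes, 9 h. Stopped with 25% metaphosphoric acid, centrifuged, propionate measured by GC-FID. Value is the minimum concentration giving propionate below 95% of control.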

Streptococcus pyogenes = assay: In vitro Minimum inhibitory concentration against Streptococcus pyogenes ATCC 8668; format: functional
Method in brief: (§4)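 Twofold broth microdilution from 200 to 0.0008 µg/mL in brain–heart infusion broth with 0.066 g/L tetrazolium chloride. Inoculum was 1 µL of a 1:10 dilution of an 18 h, 37 °C culture. Plates incubated 16 h at 37 °C, with growth read as red precipitate. Triplicate trays per compound per organism.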

Staphylococcus aureus [8] = assay: In vitro Minimum inhibitory concentration against Staphylococcus aureus ATCC 6538P (penicillin G sensitive); format: functional; method in brief: as §4
Enterococcus faecium = assay: In vitro Minimum inhibitory concentration against Streptococcus faecium ATCC 8043-2; format: functional; method in brief: as §4
Escherichia coli = assay: In vitro Minimum inhibitory concentration against Escherichia coli ATCC 25922; format: functional; method in brief: as §4
Staphylococcus aureus [9] = assay: as §2; format: functional; method in brief: as §3

| Structure (SMILES) | Delta RM [1] | Control [2] [%] | Control [3] [%] | Control [4] [%] | MIC (Staphylococcus aureus [5]) [µg/mL] | Concentration [6] [µg/mL] | Dose [7] [µg/mL] | MIC (Streptococcus pyogenes) [µg/mL] | MIC (Staphylococcus aureus [8]) [µg/mL] | MIC (Enterococcus faecium) [µg/mL] | MIC (Escherichia coli) [µg/mL] | MIC (Staphylococcus aureus [9]) [µg/mL] |
| --- | --- | --- | --- | --- | --- | --- | --- | --- | --- | --- | --- | --- |
| CC1(C)SC2C(NC(=O)Nc3ccc(Cl)cc3)C(=O)N2[C@H]1C(=O)[O-].[Na+] (stereo partly specified) | -0.01 | 2 | 102 | 112 |  |  |  |  |  |  |  |  |
| CC1(C)SC2C(NC(=O)N/C=C/c3ccc(Cl)cc3)C(=O)N2[C@H]1C(=O)[O-].[Na+] (stereo partly specified) | 0.58 | 10 | 0 | 2 | 50 | 1.25 | > 10 | 3.12 | 6.25 | > 200 | > 200 |  |
| CC1(C)SC2C(NC(=O)N/C=C/c3cccs3)C(=O)N2[C@H]1C(=O)[O-].[Na+] (stereo partly specified) | -0.2 | 0 | 102 | 52 |  |  |  |  |  |  |  |  |
| C/C(=C\NC(=O)NC1C(=O)N2C1SC(C)(C)[C@@H]2C(=O)[O-])c1ccccc1.[Na+] (stereo partly specified) | 0.3 | 0 | 87 | 5 |  |  |  |  |  |  |  |  |
| CC(C)(C)c1ccc(/C=C/NC(=O)NC2C(=O)N3C2SC(C)(C)[C@@H]3C(=O)O)cc1.CCN(CC)CC (stereo partly specified) | 1.31 |  |  |  |  |  |  |  |  |  |  |  |
| CC1(C)SC2C(NC(=O)NC3CCCCC3)C(=O)N2[C@H]1C(=O)[O-].[Na+] (stereo partly specified) | -0.62 | 2 | 99 | 0 |  |  |  |  |  |  |  |  |
| CC(C)(C)c1ccc(/C=C/NC(=O)NC2C(=O)N3C2SC(C)(C)[C@@H]3C(=O)O)cc1 (stereo partly specified) |  | 0 | 0 | 0 |  | 0.16 | > 10 |  |  |  |  |  |
| CCOc1ccc(/C=C/NC(=O)NC2C(=O)N3C2SC(C)(C)[C@@H]3C(=O)[O-])cc1.[Na+] (stereo partly specified) | 0.43 | 1 | 0 | 1 |  | 0.31 | > 10 |  |  |  |  |  |
| CC1(C)SC2C(NC(=O)Nc3ccccc3)C(=O)N2[C@H]1C(=O)[O-].[Na+] (stereo partly specified) | -0.75 | 3 | 96 | 110 |  |  |  |  |  |  |  |  |
| CC1(C)SC2C(NC(=O)N/C=C/C3CCCCC3)C(=O)N2[C@H]1C(=O)[O-].[Na+] (stereo partly specified) | 0.77 | 2 | 0 | 2 | 50 | 0.31 | 2.5 | 0.2 | 0.4 | 50 | > 200 |  |
| CCOC(=O)c1ccc(NC(=O)NC2C(=O)N3C2SC(C)(C)[C@@H]3C(=O)O)cc1 (stereo partly specified) |  | 3 | 101 | 95 |  |  |  |  |  |  |  |  |
| CC1(C)SC2C(NC(=O)N/C=C/c3ccc4ccccc4c3)C(=O)N2[C@H]1C(=O)[O-].[Na+] (stereo partly specified) | 1.05 | 8 | 1 | 2 | 100 | 0.31 | > 10 | 3.12 | 3.12 | 200 | > 200 |  |
| CC1(C)SC2C(NC(=O)N/C=C/c3ccc(Cl)c(Cl)c3)C(=O)N2[C@H]1C(=O)[O-].[Na+] (stereo partly specified) | 1.44 | 1 | 107 | 106 |  |  |  |  |  |  |  |  |
| CC1(C)SC2C(NC(=O)N/C=C/c3cccc(Br)c3)C(=O)N2[C@H]1C(=O)[O-].[Na+] (stereo partly specified) | 0.69 | 3 | 142 | 0 |  |  |  |  |  |  |  |  |
| CC1(C)SC2C(NC(=O)N/C=C/c3cccc4ccccc34)C(=O)N2[C@H]1C(=O)[O-].[Na+] (stereo partly specified) | 0.66 | 3 | 111 | 0 |  |  |  |  |  |  |  |  |
| CC1(C)SC2C(NC(=O)N/C=C/c3ccc4c(c3)OCO4)C(=O)N2[C@H]1C(=O)[O-].[Na+] (stereo partly specified) | -0.06 | 4 | 0 | 0 | 50 | 0.16 | > 10 | 1.6 | 6.25 | 200 | 100 |  |
| CC1(C)SC2C(NC(=O)NCCc3ccc4ccccc4c3)C(=O)N2[C@H]1C(=O)[O-].[Na+] (stereo partly specified) | 0.89 | 9 | 2 | 7 | 25 | 0.31 | > 10 | 0.05 | 0.1 | 6.25 | > 200 |  |
| CC1(C)SC2C(NC(=O)NCCc3ccccc3)C(=O)N2[C@H]1C(=O)[O-].[Na+] (stereo partly specified) | -0.6 | 9 | 4 | 6 |  | 0.31 | 5 | 0.1 | 0.1 | 3.12 | 100 | 50 |
| CC(C)(C)c1ccc(/C=C/NC(=O)NC2C(=O)N3C2SC(C)(C)[C@@H]3C(=O)[O-])cc1.[Na+] (stereo partly specified) | 1.31 |  |  |  | 100 |  |  | 1.6 | 3.12 | > 200 | > 200 |  |
| CC1(C)S[C@@H]2[C@H](NC(=O)Cc3ccccc3)C(=O)N2[C@H]1C(=O)O [PENICILLIN G] |  |  |  |  | 50 (≈ 150 µM) |  |  | 0.01 (≈ 0.0299 µM) | 0.05 (≈ 0.15 µM) | 0.4 (≈ 1.2 µM) | 25 (≈ 74.8 µM) |  |
| COc1cc(/C=C/NC(=O)NC2C(=O)N3C2SC(C)(C)[C@@H]3C(=O)[O-])cc(OC)c1OC.[Na+] (stereo partly specified) | -0.45 | 8 | 105 | 2 |  |  |  |  |  |  |  |  |
| CC1(C)SC2C(NC(=O)N/C=C/c3ccco3)C(=O)N2[C@H]1C(=O)[O-].[Na+] (stereo partly specified) | -0.26 | 3 | 101 | 89 |  |  |  |  |  |  |  |  |
| CC(C)NC(=O)NC1C(=O)N2C1SC(C)(C)[C@@H]2C(=O)[O-].[Na+] (stereo partly specified) | -2 | 7 | 108 | 119 |  |  |  |  |  |  |  |  |
| Cc1ccc(/C=C/NC(=O)NC2C(=O)N3C2SC(C)(C)[C@@H]3C(=O)[O-])cc1.[Na+] (stereo partly specified) | 0.5 | 2 | 0 | 2 |  | 0.31 | > 10 |  |  |  |  |  |
| CC1(C)SC2C(NC(=O)NC3CC3c3ccccc3)C(=O)N2[C@H]1C(=O)[O-].[Na+] (stereo partly specified) | -0.29 | 8 | 104 | 4 |  |  |  |  |  |  |  |  |
